Measured values taken from ChEMBL document CHEMBL1133585, “Antimalarial activity of compounds interfering with Plasmodium falciparum phospholipid metabolism: comparison between mono- and bisquaternary ammonium salts” (J Med Chem, 2000).

Test system: Plasmodium falciparum
Test: In vitro activity against Plasmodium falciparum
Type: functional, organism-based
Summary of the method: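 P. falciparum cultures at 0.3-0.5% parasitemia (percentage of infected erythrocytes) exposed to drug for one parasite cycle (48 h). Some drugs were dissolved in DMSO, then diluted in culture medium (final DMSO ≤0.25%). [3H]hypoxanthine was then added for 18 h to measure viability. IC50 is 50% inhibition of parasite growth, given as the mean of at least two independent experiments in triplicate using different stock solutions.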

Row | Compound | IC50
1 | CCCCCCCCCCCCCCCC[N+](CC)(CC)CC | 140 nM
2 | CCCCCCCCCCCC[N+](C)(C)CCCCCCCCCCCCCCCC[N+](C)(C)CCCCCCCCCCCC | 1800 nM
3 | CCCCCCCC[N+](C)(C)CCO | 3850 nM
4 | CCCCCCCCCCCC[N+](C)(C)CCCCCC[N+](C)(C)CCCCCCCCCCCC | 220 nM
5 | CC[N+](CC)(CC)CCCCCCCCCCCC[N+](CC)(CC)CC | 45 nM
6 | C=CC[N+](C)(CC=C)CCCCCCCCCCCC | 140 nM
7 | C#CCC[N+](C)(C)CCCCCCCCCCCC | 230 nM
8 | C#CC[N+](C)(CC#C)CCCCCCCCCCCC | 380 nM
9 | C#CC[N+](C)(C)CCCCCCCCCCCC | 360 nM
10 | CCCCC[N+](C)(C)CC(C)O (stereo unspecified) | 115000 nM
11 | C=CC[N+](C)(C)CCCCCCCCCCCC | 270 nM
12 | CCCCCCCCCCCC[N+](C)(C)CCCCCCCCCCCC[N+](C)(C)CCCCCCCCCCCC | 180 nM
13 | CCCCCCCCCCCCCCCC[N+]1(C)CCCC1 | 420 nM
14 | CCCCCC[N+](CC)(CC)CC | 9700 nM
15 | CCCCCCCCCCCCCC[N+]1(C)CCCC1 | 270 nM
16 | CCCCCC[N+]1(C)CCCC1 | 26000 nM
17 | CC[N+](CC)(CC)CCCCCC[N+](CC)(CC)CCCCCC[N+](CC)(CC)CC | 800000 nM
18 | CCCCCCCCCCCC[N+](C)(C)C(C)C(O)c1ccccc1 (stereo unspecified) | 670 nM

Row | Compound | IC50
19 | CCCCCCCC[N+](C)(C)C | 5000 nM
20 | CC[N+](CC)(CC)CCCCCCCCCCCCCCCCCCCCC[N+](CC)(CC)CC | 0.003 nM
21 | C[N+](C)(C)CCCCCCCCc1ccccc1 | 620 nM
22 | C[N+]1(CCCCCCCCCCCC[N+]2(C)CCCC2)CCCC1 | 13 nM
23 | CCCCCCCCCCCCCCCCCC[N+](CC)(CC)CC | 270 nM
24 | CCCCCCCCCCCC[N+]1(C)CCCC1 | 220 nM
25 | C[N+](C)(C)CCCCCCCCCCCCCCCC[N+](C)(C)C | 4 nM
26 | C#CCC[N+](C)(C)CCCCCCCCCCCC[N+](C)(C)CCC#C | 44 nM
27 | CCCCCCCCCCCC[N+](C)(C)CCC[N+](C)(C)CCCCCCCCCCCC | 10800 nM
28 | C=CC[N+](CC)(CC)CCCCCCCCCCCC[N+](CC)(CC)CC=C | 5.3 nM
29 | CCCCCCCCCCCCCCCC[N+](C)(C)CCO | 810 nM
30 | CC[N+](CC)(CC)CCCCCCCCCCCCCCCC[N+](CC)(CC)CC | 1.6 nM
31 | CC[N+](CC)(CC)CCCCCCCC[N+](CC)(CC)CC | 540 nM
32 | CC[N+](CC)(CCO)CCCCCCCCCCCCCCCC[N+](CC)(CC)CCO | 4.9 nM
33 | C[N+]1(CCCCCCCCCCCCCCCC[N+]2(C)CCCC2)CCCC1 | 0.64 nM
34 | C#CC[N+](C)(C)CCCCCCCCCCCC[N+](C)(C)CC#C | 7.6 nM
35 | CCCCCCCCCCCC[N+](C)(C)CC(C)O (stereo unspecified) | 430 nM
36 | C[N+]1(CCCCCCCCCCCCCC[N+]2(C)CCCC2)CCCC1 | 1.1 nM
